Measured values published in ChEMBL document CHEMBL4680297, “Design, synthesis, and evaluation of substrate - analogue inhibitors of Trypanosoma cruzi ribose 5-phosphate isomerase type B” (Bioorg Med Chem Lett, 2021).
Activity calls are given as the source filed them. The rule behind the calls is not given here.

Columns and labels:
Trypanosoma cruzi [1] = experiment: Inhibition of Trypanosoma cruzi RPE1 assessed as residual activity at 0.2 mM relative to control
Outline: (§1)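 TcRPE-1 (first enzyme of the coupled RPI assay) activity measured with compound at 0.2, 0.5, 1.0 or 2.0 mM, as % of uninhibited activity. Mean of three independent determinations ± SEM.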

NIH3T3 = experiment: Cytotoxicity against mouse NIH/3T3 cells; type: cell-based
Trypanosoma cruzi [2] = experiment: Inhibition of Trypanosoma cruzi RPE1 assessed as residual activity at 0.5 mM relative to control; outline: as §1
Trypanosoma cruzi [3] = experiment: Inhibition of Trypanosoma cruzi Ribose 5-phosphate isomerase type B assessed as residual activity at 2 mM using ribose 5-phosphate as substrate relative to control
Outline: (§2)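 TcRPI-B activity on R5P, measured by coupled enzyme assay (TcRPE-1 first coupling enzyme), with compound at 0.2, 0.5, 1.0 or 2.0 mM, as % of control activity. Mean of three independent determinations ± SEM.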

Trypanosoma cruzi [4] = experiment: Inhibition of Trypanosoma cruzi Ribose 5-phosphate isomerase type B assessed as residual activity at 0.5 mM using ribose 5-phosphate as substrate relative to control; outline: as §2
Trypanosoma cruzi [5] = experiment: Inhibition of Trypanosoma cruzi Ribose 5-phosphate isomerase type B assessed as residual activity at 0.2 mM using ribose 5-phosphate as substrate relative to control; outline: as §2
Trypanosoma cruzi [6] = experiment: Inhibition of Trypanosoma cruzi RPE1 assessed as residual activity at 2 mM relative to control; outline: as §1
Trypanosoma cruzi [7] = experiment: Inhibition of Trypanosoma cruzi Ribose 5-phosphate isomerase type B assessed as residual activity at 1 mM using ribose 5-phosphate as substrate relative to control; outline: as §2
Trypanosoma cruzi [8] = experiment: Inhibition of Trypanosoma cruzi RPE1 assessed as residual activity at 1 mM relative to control; outline: as §1
Trypanosoma cruzi [9] = experiment: Trypanocidal activity against Trypanosoma cruzi trypomastigotes expressing beta galactosidase infected in NIH/3T3 cells assessed as parasite growth inhibition at up to 50 uM by reporter assay; details: dose microM <=50
[10] = Competitive inhibition of Trypanosoma cruzi Ribose 5-phosphate isomerase type B using varying levels of ribose 5-phosphate as substrate by Dixon plot analysis
Outline: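 Coupled assay with TcRPE-1 as first coupling enzyme. Inhibitor at 0, 10, 20, 40, 60 and 80 μM, R5P at 0.4, 0.8 and 2 mM. Ki taken from the x-axis intersection of Dixon plots (1/V vs [inhibitor]). Inhibition type assigned from parallel [R5P]/V vs [inhibitor] lines (Cornish-Bowden). Mean of four independent experiments.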

Trypanosoma cruzi [11] = experiment: Trypanocidal activity against Trypanosoma cruzi trypomastigotes expressing beta galactosidase infected in NIH/3T3 cells assessed as parasite growth inhibition by reporter assay; type: functional, organism-based; details: NIH3T3
Outline: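 Tulahuen strain expressing β-galactosidase. Trypomastigotes added to NIH-3T3 fibroblasts together with compound, up to 50 μM, covering infection and intracellular amastigote growth. β-Galactosidase activity taken as parasite viability. IC50 from dose-response fits, in triplicate. Amphotericin B positive control.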

Trypanosoma cruzi [12] = experiment: Binding affinity to Trypanosoma cruzi Ribose 5-phosphate isomerase type B assessed as covalent bond formation between compound and protein Cys69 residue by trypsin digestion based LC-MS/MS analysis
Outline: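 TcRPI-B incubated intact with inhibitor for 30 min, then digested with trypsin to map cysteine modification.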

[13] = Competitive inhibition of recombinant poly-His-tagged Trypanosoma cruzi Ribose 5-phosphate isomerase type B expressed in Escherichia coli BL21 codon plus (DE3) using ribose 5-phosphate as substrate
Outline: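 Coupled spectrophotometric RPI assay, with T. cruzi ribulose 5-phosphate epimerase (TcRPE-1) as the first coupling enzyme. Inhibitor was tested at 0, 10, 20, 40, 60 and 80 μM, each at R5P 0.4, 0.8 and 2 mM. Ki came from Dixon plots (1/V vs [inhibitor]), as the X-axis intersection of the three lines. Inhibition type was assigned from [R5P]/V vs [inhibitor] plots (Cornish-Bowden). Mean of four independent experiments.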

[14] = Inhibition of Trypanosoma cruzi Ribose 5-phosphate isomerase type B expressed in Escherichia coli BL21 codon plus (DE3) using ribose 5-phosphate as substrate

| SMILES | Activity (Trypanosoma cruzi [1]) | Activity (NIH3T3) | Activity (Trypanosoma cruzi [2]) | Activity (Trypanosoma cruzi [3]) | Activity (Trypanosoma cruzi [4]) | Activity (Trypanosoma cruzi [5]) | Activity (Trypanosoma cruzi [6]) | Activity (Trypanosoma cruzi [7]) | Activity (Trypanosoma cruzi [8]) | Activity (Trypanosoma cruzi [9]) | Ki [10] | IC50 (Trypanosoma cruzi [11]) | Activity (Trypanosoma cruzi [12]) | Ki [13] | Ki [14] |
| --- | --- | --- | --- | --- | --- | --- | --- | --- | --- | --- | --- | --- | --- | --- | --- |
| O=C(Cc1ccccc1)NCCOP(=O)(O)O | 100% | Non-Toxic | 91.9% | 89.2% | 97.4% | 98.1% | 85.9% | 95.3% | 87.4% | inactive | – | – | – | – | – |
| O=C(CI)NCCOP(=O)(O)O | 89.5% | Non-Toxic | 89.5% | 0% | 7.5% | 25.2% | 57.4% | 1.2% | 103% | – | 5.5 µM | 17.4 µM | Active | – | – |
| O=C(CCl)NCCOP(=O)(O)O | 100% | Non-Toxic | 103% | 83.7% | 105% | 107% | 82.6% | 98.5% | 95.5% | – | – | – | – | – | – |
| O=C(CBr)NCCOP(=O)(O)O | 91.1% | Non-Toxic | 85.8% | 18.3% | 62.7% | 78.5% | 65.1% | 41.3% | 77.3% | inactive | – | – | – | – | – |
| C[C@@H]1[C@H](O)[C@@H](C)/C=C/C=C/C=C/C=C/C=C/C=C/C=C/[C@H](O[C@@H]2O[C@H](C)[C@@H](O)[C@H](N)[C@@H]2O)C[C@@H]2O[C@](O)(C[C@@H](O)C[C@@H](O)[C@H](O)CC[C@@H](O)C[C@@H](O)CC(=O)O[C@H]1C)C[C@H](O)[C@H]2C(=O)O [AMPHOTERICIN B] | – | – | – | – | – | – | – | – | – | – | – | 0.23 µM | – | – | – |
| O=C(NO)[C@H](O)[C@H](O)COP(=O)(O)O | – | – | – | – | – | – | – | – | – | – | – | – | – | 1200 µM | – |
| O=C(CF)NCCOP(=O)(O)O | 111% | Non-Toxic | 103% | – | 2040% | – | 83.5% | – | 93.2% | inactive | – | – | – | – | – |
| O=C[C@H](O)[C@H](O)[C@H](O)[C@H](O)COP(=O)(O)O | – | – | – | – | – | – | – | – | – | – | – | – | – | – | 15000 µM |
